From ChEMBL document CHEMBL2407064 (J Med Chem, 2013)
The source made the active and inactive calls. The rule behind the calls is not given here.

Assays:
[1] = tested on: Mus musculus; experiment: Antidepressant-like activity in BALB/cJ mouse assessed as decrease in immobility time at 20 mg/kg, ip administered 30 mins before test measured for 6 mins by forced swimming test; format: functional, organism-based; design: dose 20 mg/kg
Outline: (§1)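 Male BALB/cJ mice, 8–10 weeks old. Drugs dissolved in water and given i.p. or orally at 10 ml/kg, 30 min before the trial. Sertraline 20 mg/kg was the positive control. Each mouse was placed in a glass cylinder with 12 cm of 23 ± 1 °C water, and immobility (floating) was timed over a 6 min trial. ANOVA with Fisher's LSD; n = 9–10/group.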

[2] = tested on: Mus musculus; experiment: Antidepressant-like activity in BALB/cJ mouse assessed as decrease in immobility time at 1 mg/kg, po administered 30 mins before test measured for 6 mins by forced swimming test; format: functional, organism-based; design: dose 1 mg/kg; outline: as §1
[3] = tested on: Mus musculus; experiment: Antidepressant-like activity in BALB/cJ mouse assessed as decrease in immobility time at 1 mg/kg, ip administered 30 mins before test measured for 6 mins by forced swimming test; format: functional, organism-based; design: dose 1 mg/kg; outline: as §1
[4] = molecular target: T1, Acetylcholine receptor; alpha1/beta1/delta/gamma (Homo sapiens) (UniProt P02708+P07510+P11230+Q07001); experiment: Antagonist activity at alpha1beta1gammadelta nAChR in human TE671/RD cells assessed as inhibition of carbamylcholine-induced 86Rb+ ion efflux preincubated for 10 mins by liquid scintillation counting analysis; format: cell-based
[5] = molecular target: T1, Acetylcholine receptor; alpha1/beta1/delta/gamma (Homo sapiens); experiment: Agonist activity at alpha1beta1gammadelta nAChR in human TE671/RD cells assessed as stimulation of 86Rb+ ion efflux after 5 mins by liquid scintillation counting analysis; format: cell-based
Outline: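 Human TE671/RD cells, which natively express muscle-type α1β1γδ nAChRs, maintained at low passage (1–26) and split 1/300 weekly. 86Rb+ efflux. Agonism given as EC50 with efficacy normalized to carbamylcholine.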

[6] = tested on: Salmonella typhimurium; experiment: Genotoxicity in Salmonella typhimurium TA1537 up to 3 x 10^5 uM by Ames test in presence of liver S9 fraction; format: toxicity, organism-based; details: salmonella enterica subsp. enterica serovar typhimurium
[7] = tested on: Salmonella typhimurium; experiment: Genotoxicity in Salmonella typhimurium TA1537 up to 3 x 10^5 uM by Ames test; format: toxicity, organism-based; details: salmonella enterica subsp. enterica serovar typhimurium
[8] = tested on: Mus musculus; experiment: Antidepressant-like activity in BALB/cJ mouse assessed as decrease in immobility time at 1 to 10 mg/kg, ip administered 30 mins before test measured for 6 mins by forced swimming test; format: functional, organism-based; outline: as §1
[9] = molecular target: T2, Neuronal acetylcholine receptor; alpha3/alpha6/beta2/beta3 (Homo sapiens, UniProt P17787+P32297+Q05901+Q15825); experiment: Antagonist activity at human alpha6/alpha3beta2beta3 nAChR expressed in human SHEP1 cells assessed as inhibition of carbamylcholine-induced 86Rb+ ion efflux preincubated for 10 mins by liquid scintillation counting analysis; format: cell-based
T2 sequence (P17787 whole entry): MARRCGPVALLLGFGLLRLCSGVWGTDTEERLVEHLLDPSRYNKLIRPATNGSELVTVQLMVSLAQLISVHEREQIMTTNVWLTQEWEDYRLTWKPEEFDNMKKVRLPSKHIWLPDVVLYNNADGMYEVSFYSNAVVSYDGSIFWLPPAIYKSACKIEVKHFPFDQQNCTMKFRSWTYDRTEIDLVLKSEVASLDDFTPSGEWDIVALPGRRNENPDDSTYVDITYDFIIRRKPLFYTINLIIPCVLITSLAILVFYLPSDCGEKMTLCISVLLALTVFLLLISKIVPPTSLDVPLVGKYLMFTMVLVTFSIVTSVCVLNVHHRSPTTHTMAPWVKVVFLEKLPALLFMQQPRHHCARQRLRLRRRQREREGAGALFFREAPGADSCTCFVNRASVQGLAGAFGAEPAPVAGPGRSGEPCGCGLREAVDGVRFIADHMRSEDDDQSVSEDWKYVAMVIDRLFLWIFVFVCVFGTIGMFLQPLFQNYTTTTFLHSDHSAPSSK
T2 sequence (P32297 whole entry): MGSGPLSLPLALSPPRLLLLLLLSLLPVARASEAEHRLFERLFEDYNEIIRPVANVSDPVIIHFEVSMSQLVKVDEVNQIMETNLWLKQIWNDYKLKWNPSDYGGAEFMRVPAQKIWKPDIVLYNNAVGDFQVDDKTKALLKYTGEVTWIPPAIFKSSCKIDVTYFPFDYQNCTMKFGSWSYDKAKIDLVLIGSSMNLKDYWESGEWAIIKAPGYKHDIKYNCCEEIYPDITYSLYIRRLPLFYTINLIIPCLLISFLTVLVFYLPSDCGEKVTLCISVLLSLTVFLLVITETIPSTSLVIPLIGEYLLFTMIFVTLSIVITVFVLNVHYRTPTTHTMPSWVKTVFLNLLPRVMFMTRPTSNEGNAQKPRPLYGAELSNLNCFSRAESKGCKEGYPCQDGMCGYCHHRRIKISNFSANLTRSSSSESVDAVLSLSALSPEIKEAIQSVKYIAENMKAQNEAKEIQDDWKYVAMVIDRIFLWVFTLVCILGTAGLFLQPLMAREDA
T2 sequence (Q15825 whole entry): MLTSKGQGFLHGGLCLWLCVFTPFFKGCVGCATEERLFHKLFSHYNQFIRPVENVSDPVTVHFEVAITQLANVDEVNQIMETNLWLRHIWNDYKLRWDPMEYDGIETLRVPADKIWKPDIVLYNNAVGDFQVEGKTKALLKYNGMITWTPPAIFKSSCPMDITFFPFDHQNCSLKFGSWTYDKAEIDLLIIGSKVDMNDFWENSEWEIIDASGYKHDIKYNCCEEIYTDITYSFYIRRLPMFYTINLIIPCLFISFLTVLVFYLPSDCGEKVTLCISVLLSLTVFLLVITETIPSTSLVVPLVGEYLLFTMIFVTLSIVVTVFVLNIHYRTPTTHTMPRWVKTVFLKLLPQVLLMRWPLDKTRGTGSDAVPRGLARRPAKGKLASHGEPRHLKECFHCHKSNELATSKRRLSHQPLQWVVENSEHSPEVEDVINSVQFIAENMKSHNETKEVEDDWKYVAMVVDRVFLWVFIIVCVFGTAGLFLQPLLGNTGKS
T2 sequence (Q05901 whole entry): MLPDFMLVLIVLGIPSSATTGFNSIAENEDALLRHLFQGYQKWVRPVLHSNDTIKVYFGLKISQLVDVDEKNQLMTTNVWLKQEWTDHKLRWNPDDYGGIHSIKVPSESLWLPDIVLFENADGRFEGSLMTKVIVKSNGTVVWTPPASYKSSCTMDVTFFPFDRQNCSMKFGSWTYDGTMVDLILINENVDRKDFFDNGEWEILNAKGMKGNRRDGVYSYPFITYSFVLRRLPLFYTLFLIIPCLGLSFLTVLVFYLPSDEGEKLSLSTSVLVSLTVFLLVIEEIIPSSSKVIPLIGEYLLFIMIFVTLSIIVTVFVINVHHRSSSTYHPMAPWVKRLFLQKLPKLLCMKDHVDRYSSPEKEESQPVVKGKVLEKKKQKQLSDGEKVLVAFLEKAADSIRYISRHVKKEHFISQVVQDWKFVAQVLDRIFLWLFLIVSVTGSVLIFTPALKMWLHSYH

[10] = molecular target: T2, Neuronal acetylcholine receptor; alpha3/alpha6/beta2/beta3; experiment: Agonist activity at human alpha6/alpha3beta2beta3 nAChR expressed in human SHEP1 cells assessed as stimulation of 86Rb+ ion efflux after 5 mins by liquid scintillation counting analysis; format: cell-based
[11] = tested on: Mus musculus; experiment: Toxicity in BALB/cJ mouse assessed as mortality at 10 mg/kg, ip; format: organism-based; design: dose 10 mg/kg, route intraperitoneal; details: in vivo
[12] = tested on: Mus musculus; experiment: Toxicity in BALB/cJ mouse assessed as occurrence of tremor at 5 mg/kg, ip; format: organism-based; design: dose 5 mg/kg, route intraperitoneal; details: in vivo
[13] = tested on: Mus musculus; experiment: Toxicity in BALB/cJ mouse assessed as sedative effect at 5 mg/kg, ip; format: organism-based; design: dose 5 mg/kg, route intraperitoneal; details: in vivo
[14] = Chemical stability of the compound at room temperature; format: physicochemical
[15] = tested on: Salmonella typhimurium; experiment: Genotoxicity in Salmonella typhimurium TA1537 at 50 to 100 uM by Ames test in presence of liver S9 fraction; format: toxicity, organism-based; details: salmonella enterica subsp. enterica serovar typhimurium, s9, 100 µM
Outline: (§2)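 Bacterial reverse mutation (Ames) test in TA98, TA100, TA1535 and TA1537 strains, with and without liver S9 metabolic activation. Test concentrations 5, 10, 50 and 100 μM.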

[16] = tested on: Salmonella typhimurium; experiment: Genotoxicity in Salmonella typhimurium TA1537 at 5 to 10 uM by Ames test in presence of liver S9 fraction; format: toxicity, organism-based; details: salmonella enterica subsp. enterica serovar typhimurium, s9, 10 µM
[17] = tested on: Salmonella typhimurium; experiment: Genotoxicity in Salmonella typhimurium TA1535 at 5 to 100 uM by Ames test in presence of liver S9 fraction; format: toxicity, organism-based; details: salmonella enterica subsp. enterica serovar typhimurium, s9, 100 µM; outline: as §2
[18] = tested on: Salmonella typhimurium; experiment: Genotoxicity in Salmonella typhimurium TA100 at 5 to 100 uM by Ames test in presence of liver S9 fraction; format: toxicity, organism-based; details: salmonella enterica subsp. enterica serovar typhimurium, s9, 100 µM; outline: as §2
[19] = tested on: Salmonella typhimurium; experiment: Genotoxicity in Salmonella typhimurium TA98 at 5 to 100 uM by Ames test in presence of liver S9 fraction; format: toxicity, organism-based; details: salmonella enterica subsp. enterica serovar typhimurium, s9, 100 µM; outline: as §2
[20] = tested on: Salmonella typhimurium; experiment: Genotoxicity in Salmonella typhimurium TA1537 at 5 to 100 uM by Ames test; format: toxicity, organism-based; details: salmonella enterica subsp. enterica serovar typhimurium; outline: as §2
[21] = tested on: Salmonella typhimurium; experiment: Genotoxicity in Salmonella typhimurium TA1535 at 5 to 100 uM by Ames test; format: toxicity, organism-based; details: salmonella enterica subsp. enterica serovar typhimurium; outline: as §2
[22] = tested on: Salmonella typhimurium; experiment: Genotoxicity in Salmonella typhimurium TA100 at 5 to 100 uM by Ames test; format: toxicity, organism-based; details: salmonella enterica subsp. enterica serovar typhimurium; outline: as §2
[23] = tested on: Salmonella typhimurium; experiment: Genotoxicity in Salmonella typhimurium TA98 at 5 to 100 uM by Ames test; format: toxicity, organism-based; details: salmonella enterica subsp. enterica serovar typhimurium; outline: as §2
[24] = tested on: Caco-2; experiment: Permeability from basolateral to apical side in human Caco2 cells at pH 7.4; format: ADME, cell-based; details: caco-2, pH 7.4
Outline: (§3)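 Bidirectional Caco-2 monolayer permeability, apical-to-basolateral and basolateral-to-apical, at pH 7.4 on both sides. Run with and without the P-gp inhibitor verapamil. Apparent permeability given in cm/s.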

[25] = tested on: Caco-2; experiment: Permeability from apical to basolateral side in human Caco2 cells at pH 7.4; format: ADME, cell-based; details: caco-2, pH 7.4; outline: as §3
[26] = tested on: Plasma; experiment: Plasma protein binding in CD-1 mouse at 10 uM; format: ADME, cell-free
Outline: (§4)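 Plasma protein binding measured in human and CD-1 mouse plasma at 10 μM test compound, given as percent bound.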

[27] = tested on: Plasma; experiment: Plasma protein binding in human at 10 uM; format: ADME, cell-free; outline: as §4
[28] = molecular target: T3, hERG (KCNH2) (Homo sapiens, UniProt Q12809); experiment: Inhibition of human ERG at 1 uM relative to control
T3 sequence (Q12809 whole entry): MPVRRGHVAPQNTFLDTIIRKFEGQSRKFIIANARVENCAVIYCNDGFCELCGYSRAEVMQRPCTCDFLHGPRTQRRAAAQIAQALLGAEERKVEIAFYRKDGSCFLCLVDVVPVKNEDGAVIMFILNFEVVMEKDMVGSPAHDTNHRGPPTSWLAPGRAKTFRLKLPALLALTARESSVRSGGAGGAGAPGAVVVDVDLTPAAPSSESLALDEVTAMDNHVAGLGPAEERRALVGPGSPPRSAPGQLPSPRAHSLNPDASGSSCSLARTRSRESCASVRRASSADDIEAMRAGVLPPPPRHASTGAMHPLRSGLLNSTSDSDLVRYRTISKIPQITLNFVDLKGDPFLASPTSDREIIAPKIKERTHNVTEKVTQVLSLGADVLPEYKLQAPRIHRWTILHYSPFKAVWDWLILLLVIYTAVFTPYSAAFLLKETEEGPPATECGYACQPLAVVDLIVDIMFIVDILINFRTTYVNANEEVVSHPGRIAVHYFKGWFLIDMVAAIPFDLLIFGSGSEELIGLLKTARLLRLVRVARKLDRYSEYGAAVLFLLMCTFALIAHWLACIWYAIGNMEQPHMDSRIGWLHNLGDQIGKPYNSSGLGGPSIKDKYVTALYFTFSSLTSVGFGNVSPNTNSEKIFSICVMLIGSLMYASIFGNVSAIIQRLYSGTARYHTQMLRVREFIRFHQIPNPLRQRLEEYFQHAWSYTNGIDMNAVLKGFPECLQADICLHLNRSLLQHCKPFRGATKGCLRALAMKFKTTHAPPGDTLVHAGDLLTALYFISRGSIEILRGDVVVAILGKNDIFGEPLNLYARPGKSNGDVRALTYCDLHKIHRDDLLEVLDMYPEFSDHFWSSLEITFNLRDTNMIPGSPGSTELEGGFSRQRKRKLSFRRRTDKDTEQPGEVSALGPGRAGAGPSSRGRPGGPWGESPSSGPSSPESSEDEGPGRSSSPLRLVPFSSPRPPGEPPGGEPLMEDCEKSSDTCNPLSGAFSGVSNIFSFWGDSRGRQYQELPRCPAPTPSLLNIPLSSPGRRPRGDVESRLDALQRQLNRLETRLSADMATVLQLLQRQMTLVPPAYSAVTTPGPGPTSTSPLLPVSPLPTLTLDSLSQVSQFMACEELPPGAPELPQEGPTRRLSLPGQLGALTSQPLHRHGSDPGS
Outline: (§5)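 Human ERG inhibition tested at three concentrations (0.1, 1 and 10 μM), expressed as percent inhibition.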

[29] = molecular target: T3, hERG (KCNH2); experiment: Inhibition of human ERG at 10 uM relative to control; outline: as §5
[30] = tested on: CYP3A; experiment: Inhibition of CYP3A (unknown origin) at 10 uM relative to control; format: ADME; details: human
Outline: (§6)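 Inhibition of CYP1A, CYP2C9, CYP2C19, CYP2D6 and CYP3A isoforms measured in the presence of 10 μM test compound, expressed as percent inhibition.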

[31] = molecular target: T3, hERG (KCNH2); experiment: Inhibition of human ERG at 0.1 uM relative to control; outline: as §5
[32] = molecular target: CYP2D6 (Homo sapiens, UniProt P10635); experiment: Inhibition of CYP2D6 (unknown origin) at 10 uM relative to control; format: ADME; outline: as §6
[33] = molecular target: CYP2C9 (Homo sapiens, UniProt P11712); experiment: Inhibition of CYP2C9 (unknown origin) at 10 uM relative to control; format: ADME; outline: as §6
Chain of CYP2C9 (P11712 whole entry): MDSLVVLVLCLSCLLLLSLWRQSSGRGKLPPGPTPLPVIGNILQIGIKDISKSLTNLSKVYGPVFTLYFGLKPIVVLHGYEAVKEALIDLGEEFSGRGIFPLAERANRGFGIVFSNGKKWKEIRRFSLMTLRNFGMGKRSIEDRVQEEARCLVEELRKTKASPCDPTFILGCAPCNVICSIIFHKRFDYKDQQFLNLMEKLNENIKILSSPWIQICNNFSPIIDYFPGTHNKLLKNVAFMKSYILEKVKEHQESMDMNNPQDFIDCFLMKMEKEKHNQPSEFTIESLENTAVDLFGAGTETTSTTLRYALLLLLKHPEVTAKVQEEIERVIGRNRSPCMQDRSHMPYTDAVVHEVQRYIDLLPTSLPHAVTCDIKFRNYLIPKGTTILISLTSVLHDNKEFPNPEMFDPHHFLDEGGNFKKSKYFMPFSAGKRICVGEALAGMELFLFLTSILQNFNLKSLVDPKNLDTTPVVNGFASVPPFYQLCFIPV

[34] = molecular target: CYP2C19 (Homo sapiens, UniProt P33261); experiment: Inhibition of CYP2C19 (unknown origin) at 10 uM relative to control; format: ADME; outline: as §6
Chain of CYP2C19 (P33261 whole entry): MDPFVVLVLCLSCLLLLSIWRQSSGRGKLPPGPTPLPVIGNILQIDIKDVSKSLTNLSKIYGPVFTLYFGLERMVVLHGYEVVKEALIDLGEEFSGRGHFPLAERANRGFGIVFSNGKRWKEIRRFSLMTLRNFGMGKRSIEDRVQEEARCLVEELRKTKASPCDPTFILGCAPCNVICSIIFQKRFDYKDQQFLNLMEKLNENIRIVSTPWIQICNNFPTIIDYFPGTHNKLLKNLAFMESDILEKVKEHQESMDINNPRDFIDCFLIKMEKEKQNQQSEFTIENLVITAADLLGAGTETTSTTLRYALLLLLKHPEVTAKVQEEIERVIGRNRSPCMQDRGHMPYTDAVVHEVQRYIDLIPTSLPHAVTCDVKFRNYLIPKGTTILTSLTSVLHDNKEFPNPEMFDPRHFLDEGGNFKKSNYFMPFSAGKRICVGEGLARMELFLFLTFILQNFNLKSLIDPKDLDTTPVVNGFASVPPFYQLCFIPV

[35] = Metabolic stability in human hepatocytes assessed as compound remaining at 1 uM after 2 hrs; format: ADME, cell-based, Hepatocyte; details: read-out: Stability
Outline: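 Cryopreserved human hepatocytes incubated with 1 μM test compound for 2 h. Percent parent compound remaining unchanged was measured.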

[36] = Metabolic stability in CD-1 mouse liver microsomes assessed as compound remaining at 0.1 uM after 1 hr; format: ADME, Microsome; details: CD-1, liver microsomes; read-out: Stability
Outline: (§7)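 Human or CD-1 mouse liver microsomes incubated with 0.1 μM test compound for 1 h. Percent parent compound remaining unchanged was measured.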

[37] = Metabolic stability in human liver microsomes assessed as compound remaining at 0.1 uM after 1 hr; format: ADME, Microsome; details: read-out: Stability; outline: as §7
[38] = molecular target: T4, Neuronal acetylcholine receptor; alpha4/beta2 (Homo sapiens, UniProt P17787+P43681); experiment: Antagonist activity at human alpha4beta2 nACHR expressed in human SHEP1 cells assessed as inhibition of carbamylcholine-induced 86Rb+ ion efflux preincubated for 10 mins by liquid scintillation counting analysis; format: cell-based
T4 sequence (P17787 whole entry): as the sequence (P17787 whole entry) above
T4 sequence (P43681 whole entry): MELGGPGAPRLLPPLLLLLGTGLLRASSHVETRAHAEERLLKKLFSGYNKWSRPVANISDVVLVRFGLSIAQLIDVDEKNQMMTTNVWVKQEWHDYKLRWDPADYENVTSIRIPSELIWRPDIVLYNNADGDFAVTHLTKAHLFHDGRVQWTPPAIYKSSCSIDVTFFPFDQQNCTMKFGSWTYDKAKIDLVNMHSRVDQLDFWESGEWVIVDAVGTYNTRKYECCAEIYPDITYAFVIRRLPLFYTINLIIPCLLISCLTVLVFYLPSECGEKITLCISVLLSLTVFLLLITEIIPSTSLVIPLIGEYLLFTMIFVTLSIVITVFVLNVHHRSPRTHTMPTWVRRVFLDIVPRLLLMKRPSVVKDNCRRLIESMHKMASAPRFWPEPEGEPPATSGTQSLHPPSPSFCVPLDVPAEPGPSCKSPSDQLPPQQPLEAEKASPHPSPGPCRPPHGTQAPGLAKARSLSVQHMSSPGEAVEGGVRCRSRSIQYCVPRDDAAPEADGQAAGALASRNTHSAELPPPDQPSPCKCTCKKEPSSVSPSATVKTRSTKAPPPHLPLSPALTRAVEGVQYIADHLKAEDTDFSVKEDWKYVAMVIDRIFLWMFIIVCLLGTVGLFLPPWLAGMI

[39] = molecular target: T4, Neuronal acetylcholine receptor; alpha4/beta2; experiment: Agonist activity at human alpha4beta2 nACHR expressed in human SHEP1 cells assessed as stimulation of 86Rb+ ion efflux after 5 mins by liquid scintillation counting analysis; format: cell-based

CN[C@H]1CC[C@@H](c2ccc(Cl)c(Cl)c2)c2ccccc21
Activity [1]: Active

COCC[C@H]1C[C@@H]1c1cncc(OC[C@@H]2CCCN2C)c1
Activity [2]: Active | Activity [3]: Active | inhibition [4]: inactive | Activity [5]: Active

COCC[C@H]1C[C@@H]1c1cncc(OC[C@@H]2CCCN2C)c1.O=C(O)C(O)C(O)C(=O)O
Activity [6]: Non-toxic | Activity [7]: Non-toxic

COCC[C@H]1C[C@@H]1c1cncc(OC[C@@H]2CCCN2)c1
Activity [8]: inactive | inhibition [4]: inactive | IC50 [9]: 223 nM | Activity [5]: Active | EC50 [10]: 51.5 nM

COCC[C@H]1C[C@@H]1c1cncc(OC[C@H]2CCNC2)c1.O=C(O)C(F)(F)F (single isomer, unassigned)
Activity [11]: Toxic | Activity [12]: Toxic | Activity [13]: Toxic | inhibition [4]: inactive | Activity [5]: Active

COCC[C@H]1C[C@@H]1c1cncc(OC[C@@H]2CCCN2C)c1.O=C(O)C(F)(F)F
Stability [14]: Stable | Activity [15]: Toxic | Activity [16]: Non-toxic | Activity [17]: Non-toxic | Activity [18]: Non-toxic | Activity [19]: Non-toxic | Activity [20]: Non-toxic | Activity [21]: Non-toxic | Activity [22]: Non-toxic | Activity [23]: Non-toxic | permeability [24]: 18.4 ×10⁻⁶ cm/s | permeability [25]: 90.9 ×10⁻⁶ cm/s | PPB [26]: 11% | PPB [27]: 31% | inhibition at 1 µM [28]: 7% | inhibition at 10 µM [29]: 23% | inhibition at 10 µM [30]: 10% | inhibition at 0.1 µM [31]: 4% | inhibition at 10 µM [32]: 44% | inhibition at 10 µM [33]: 30% | inhibition at 10 µM [34]: 21% | remaining at 2 h, 1 µM [35]: 85.7% | remaining at 1 h, 0.1 µM [36]: 90.1% | remaining at 1 h, 0.1 µM [37]: 103% | IC50 [9]: 23.9 nM | IC50 [38]: 20 nM | EC50 [10]: 9 nM | EC50 [39]: 14.4 nM

COCC[C@H]1C[C@@H]1c1cncc(OC[C@@H]2CCN2)c1
IC50 [9]: 9.7 nM | EC50 [10]: 7.4 nM
